Source: ChEMBL document CHEMBL2384906, “Biological activity, design, synthesis and structure activity relationship of some novel derivatives of curcumin containing sulfonamides” (Eur J Med Chem, 2013)
In brackets after ≈: the same amount, converted by molar mass. Activity calls are given as the source filed them. The calls are words filed in the database; no cut-off is given here.

Legend:
Mus musculus = assay: Antiinflammatory activity in mouse assessed as inhibition of carrageenan-induced increase in paw volume at 200 mg/kg administered 1 hr prior to carrageenan challenge measured after 3 hrs relative to control; type: functional
How it was run: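 Mice were fasted 2 h and placed in groups of five. Controls received saline i.p. Phenylbutazone was given at 100 mg/kg i.p., curcumin at 200 mg/kg i.p., and derivatives at 200 mg/kg. After 1 h, 0.1 mL of 1% carrageenan in saline was injected subplantar into the right hind paw. Paw volume was followed by plethysmometer for 3 h, and % inhibition was calculated as (Vc − Vt)/Vc × 100.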

Trichoderma viride [1] = assay: Antifungal activity against Trichoderma viride MTCC 1107 assessed as zone of inhibition at 40 uM after 48 hrs by disc diffusion method; type: functional; conditions: MTCC 1107, 48 h, read-out: IZ
How it was run: (§1)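 Spores from 4-day potato dextrose agar cultures, suspended in sterile water at 1.5 × 10⁵ CFU/mL. 0.2 mL was spread on potato dextrose agar. 5 mm filter-paper discs soaked with test compound were laid on the lawn. Incubation was 48 h at 28 °C, then the inhibition zone was measured in mm. Fluconazole was the positive control and acetone the negative control.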

Staphylococcus aureus [2] = assay: Antimicrobial activity against Staphylococcus aureus ATCC 11632 assessed as diameter of inhibition zone at 20 uM after 24 hrs by Kirby -Baur disc diffusion method; type: functional
How it was run: (§2)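 Kirby-Bauer disc diffusion was used. Acetone stocks (160 µM) were serially doubled down to 80, 40 and 20 µM. 4 µL of each went onto 5 mm sterile paper discs, which were dried 30 min at 50 °C. Inoculum was 1.5 × 10⁸ CFU/mL diluted to 3 × 10² CFU/mL, and 50 µL was spread on Mueller-Hinton agar. After 24 h at 37 °C the inhibition-zone diameter was measured. Ciprofloxacin served as positive control.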

Salmonella typhi [3] = assay: Antimicrobial activity against Salmonella typhi ATCC 23564 assessed as diameter of inhibition zone at 40 uM after 24 hrs by Kirby -Baur disc diffusion method; type: functional; conditions: Salmonella enterica subsp. enterica serovar Typhi
Pseudomonas aeruginosa [4] = assay: Antimicrobial activity against Pseudomonas aeruginosa ATCC 15499 assessed as diameter of inhibition zone at 80 uM after 24 hrs by Kirby -Baur disc diffusion method; type: functional; how it was run: as §2
Aspergillus niger [5] = assay: Antifungal activity against Aspergillus niger MTCC 1108 assessed as zone of inhibition at 80 uM after 48 hrs by disc diffusion method; type: functional; how it was run: as §1
HepG2 = assay: Cytotoxicity against human HepG2 cells after 24 hrs by MTT assay; type: functional, cell-based
How it was run: (§3)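 The MTT assay seeded 5 × 10⁴ cells per well and grew them 24 h in RPMI 1640 with compound at 2.5–200 µM. Medium without cells was the blank and adriamycin the positive control. MTT was added for 4 h at 37 °C, formazan was solubilised, and absorbance was read at 570 nm. IC50 is the concentration that cuts viability 50% against untreated cells.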

Staphylococcus aureus [6] = assay: Antimicrobial activity against Staphylococcus aureus ATCC 11632 after 24 hrs by broth micro serial dilution method; type: functional; conditions: ATCC 11632, 24 h
How it was run: (§4)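 This was broth microdilution in autoclaved Mueller-Hinton broth. 150 µL of compound per well was serially diluted […], and 50 µL of test organism was added. Plates were incubated 24 h at 37 °C and optical density was read.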

Curvularia lunata [7] = assay: Antifungal activity against Curvularia lunata MTCC 581 after 48 hrs; type: functional; conditions: MTCC 581, 48 h
Aspergillus niger [8] = assay: Antifungal activity against Aspergillus niger MTCC 1108 after 48 hrs; type: functional
Trichoderma viride [9] = assay: Antifungal activity against Trichoderma viride MTCC 1107 assessed as zone of inhibition at 80 uM after 48 hrs by disc diffusion method; type: functional; conditions: MTCC 1107, 48 h, read-out: IZ; how it was run: as §1
HeLa = assay: Cytotoxicity against human HeLa cells after 24 hrs by MTT assay; type: functional, cell-based; how it was run: as §3
Aspergillus flavus [10] = assay: Antifungal activity against Aspergillus flavus MTCC 1021 after 48 hrs; type: functional
Escherichia coli [11] = assay: Antimicrobial activity against Escherichia coli ATCC 35218 assessed as diameter of inhibition zone at 80 uM after 24 hrs by Kirby -Baur disc diffusion method; type: functional; conditions: ATCC 35218, 24 h, read-out: DIZ; how it was run: as §2
Escherichia coli [12] = assay: Antimicrobial activity against Escherichia coli ATCC 35218 after 24 hrs by broth micro serial dilution method; type: functional; conditions: ATCC 35218, 24 h; how it was run: as §4
Aspergillus flavus [13] = assay: Antifungal activity against Aspergillus flavus MTCC 1021 assessed as zone of inhibition at 80 uM after 48 hrs by disc diffusion method; type: functional; how it was run: as §1
Escherichia coli [14] = assay: Antimicrobial activity against Escherichia coli ATCC 35218 assessed as diameter of inhibition zone at 40 uM after 24 hrs by Kirby -Baur disc diffusion method; type: functional; conditions: ATCC 35218, 24 h, read-out: DIZ; how it was run: as §2
Trichoderma viride [15] = assay: Antifungal activity against Trichoderma viride MTCC 1107 assessed as zone of inhibition at 20 uM after 48 hrs by disc diffusion method; type: functional; conditions: MTCC 1107, 48 h, read-out: IZ; how it was run: as §1
Bacillus cereus [16] = assay: Antimicrobial activity against Bacillus cereus MTCC 7350 assessed as diameter of inhibition zone at 40 uM after 24 hrs by Kirby -Baur disc diffusion method; type: functional; how it was run: as §2
Bacillus cereus [17] = assay: Antimicrobial activity against Bacillus cereus MTCC 7350 assessed as diameter of inhibition zone at 20 uM after 24 hrs by Kirby -Baur disc diffusion method; type: functional; how it was run: as §2
Bacillus cereus [18] = assay: Antimicrobial activity against Bacillus cereus MTCC 7350 after 24 hrs by broth micro serial dilution method; type: functional; conditions: MTCC 7350, 24 h; how it was run: as §4
Curvularia lunata [19] = assay: Antifungal activity against Curvularia lunata MTCC 581 assessed as zone of inhibition at 20 uM after 48 hrs by disc diffusion method; type: functional; conditions: MTCC 581, 48 h, read-out: IZ; how it was run: as §1
Trichoderma viride [20] = assay: Antifungal activity against Trichoderma viride MTCC 1107 after 48 hrs; type: functional; conditions: MTCC 1107, 48 h
Salmonella typhi [21] = assay: Antimicrobial activity against Salmonella typhi ATCC 23564 assessed as diameter of inhibition zone at 80 uM after 24 hrs by Kirby -Baur disc diffusion method; type: functional, Salmonella enterica subsp. enterica serovar Typhi; conditions: Salmonella enterica, ATCC 23564, 24 h; read-out: DIZ
Bacillus cereus [22] = assay: Antimicrobial activity against Bacillus cereus MTCC 7350 assessed as diameter of inhibition zone at 80 uM after 24 hrs by Kirby -Baur disc diffusion method; type: functional; conditions: MTCC 7350, 24 h, read-out: DIZ; how it was run: as §2
Escherichia coli [23] = assay: Antimicrobial activity against Escherichia coli ATCC 35218 assessed as diameter of inhibition zone at 20 uM after 24 hrs by Kirby -Baur disc diffusion method; type: functional; conditions: ATCC 35218, 24 h, read-out: DIZ; how it was run: as §2
QG-56 = assay: Cytotoxicity against human QG56 cells after 24 hrs by MTT assay; type: functional, cell-based; how it was run: as §3
Pseudomonas aeruginosa [24] = assay: Antimicrobial activity against Pseudomonas aeruginosa ATCC 15499 after 24 hrs by broth micro serial dilution method; type: functional; conditions: ATCC 15499, 24 h; how it was run: as §4
Curvularia lunata [25] = assay: Antifungal activity against Curvularia lunata MTCC 581 assessed as zone of inhibition at 40 uM after 48 hrs by disc diffusion method; type: functional; conditions: MTCC 581, 48 h, read-out: IZ; how it was run: as §1
Staphylococcus aureus [26] = assay: Antimicrobial activity against Staphylococcus aureus ATCC 11632 assessed as diameter of inhibition zone at 40 uM after 24 hrs by Kirby -Baur disc diffusion method; type: functional; conditions: ATCC 11632, 24 h, read-out: DIZ; how it was run: as §2
Staphylococcus aureus [27] = assay: Antimicrobial activity against Staphylococcus aureus ATCC 11632 assessed as diameter of inhibition zone at 80 uM after 24 hrs by Kirby -Baur disc diffusion method; type: functional; conditions: ATCC 11632, 24 h, read-out: DIZ; how it was run: as §2
HCT-116 = assay: Cytotoxicity against human HCT116 cells after 24 hrs by MTT assay; type: functional, cell-based; how it was run: as §3
Curvularia lunata [28] = assay: Antifungal activity against Curvularia lunata MTCC 581 assessed as zone of inhibition at 80 uM after 48 hrs by disc diffusion method; type: functional; conditions: MTCC 581, 48 h, read-out: IZ; how it was run: as §1
Salmonella typhi [29] = assay: Antimicrobial activity against Salmonella typhi ATCC 23564 after 24 hrs by broth micro serial dilution method; type: functional, Salmonella enterica subsp. enterica serovar Typhi; conditions: Salmonella enterica, ATCC 23564, 24 h
Salmonella typhi [30] = assay: Antimicrobial activity against Salmonella typhi ATCC 23564 assessed as diameter of inhibition zone at 20 uM after 24 hrs by Kirby -Baur disc diffusion method; type: functional; conditions: Salmonella enterica subsp. enterica serovar Typhi

## COc1ccc(NS(=O)(=O)c2ccc(/N=N/c3c(/C=C/c4ccc(O)c(OC)c4)nn(-c4ccccc4)c3/C=C/c3ccc(O)c(OC)c3)cc2)nn1
Mus musculus
  inhibition in vivo at 200 mg/kg: 45.1%
Trichoderma viride [1]
  zone of inhibition at 40 µM: 16 mm
Staphylococcus aureus [2]
  diameter of the inhibition zone (DIZ): inactive
Salmonella typhi [3]
  diameter of the inhibition zone (DIZ): inactive
Pseudomonas aeruginosa [4]
  diameter of the inhibition zone (DIZ): inactive
Aspergillus niger [5]
  inhibition zone (IZ): inactive
HepG2
  IC50: > 100 µM
Staphylococcus aureus [6]
  MIC: > 80 µM
Curvularia lunata [7]
  MIC: 20 µM (≈ 14.6 µg/mL)
Aspergillus niger [8]
  MIC: inactive
Trichoderma viride [9]
  zone of inhibition at 80 µM: 19 mm
HeLa
  IC50: 50 µM
Aspergillus flavus [10]
  MIC: inactive
Escherichia coli [11]
  zone of inhibition at 80 µM: 11 mm
Escherichia coli [12]
  MIC: > 80 µM
Aspergillus flavus [13]
  inhibition zone (IZ): inactive
Escherichia coli [14]
  zone of inhibition at 40 µM: 9 mm
Trichoderma viride [15]
  zone of inhibition at 20 µM: 12 mm
Bacillus cereus [16]
  diameter of the inhibition zone (DIZ): inactive
Bacillus cereus [17]
  diameter of the inhibition zone (DIZ): inactive
Bacillus cereus [18]
  MIC: > 80 µM
Curvularia lunata [19]
  zone of inhibition at 20 µM: 12 mm
Trichoderma viride [20]
  MIC: 40 µM (≈ 29.3 µg/mL)
Salmonella typhi [21]
  zone of inhibition at 80 µM: 10 mm
Bacillus cereus [22]
  zone of inhibition at 80 µM: 9 mm
Escherichia coli [23]
  zone of inhibition at 20 µM: 8 mm
QG-56
  IC50: 100 µM
Pseudomonas aeruginosa [24]
  MIC: > 80 µM
Curvularia lunata [25]
  zone of inhibition at 40 µM: 16 mm
Staphylococcus aureus [26]
  zone of inhibition at 40 µM: 7 mm
Staphylococcus aureus [27]
  zone of inhibition at 80 µM: 9 mm
HCT-116
  IC50: Not Active
Curvularia lunata [28]
  zone of inhibition at 80 µM: 19 mm
Salmonella typhi [29]
  MIC: > 80 µM
Salmonella typhi [30]
  diameter of the inhibition zone (DIZ): inactive
